Calls of active or inactive are those of the source.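 Rule for the calls, unless noted: active = viability at or below 30% in both replicate assays; inconclusive = viability at or below 30% in just one of the two assays; inactive = the rest.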
Assays:
[1] = reduced viability of SK-BR-3 breast cancer cells – cell-based, 24 h, human, pilot screen (AID 572;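 active = viability at or below 10% of carrier control in both of two separate runs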;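 note: compound exposure lasted between 18 and 24 h rather than exactly 24 h; 100% = carrier-treated control wells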); conditions: SK-BR-3 viability, CellTiter-Glo luminescence, at 10 µM, stronger effect = lower value
[2] = HUVEC growth inhibition – cell-based, human, primary screen (AID 575); conditions: HUVEC proliferation, CellTiter-Glo luminescence, 72 h; at 10 µM; stronger effect = lower value;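 note: 100% = median of untreated cell wells with 0.1% DMSO on each plate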
Summary of the method: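 Test system: HUVEC primary cells. Quantity: 1250 endothelial cells in each well. Dosing: single-point 10 µM, DMSO 0.1% final. Incubation: 72 h treatment at 37 °C. Measured by: CTG luminescence. Control set: DMSO cell controls and MePR drug controls. Plate: collagen-coated 384-well format.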

[3] = H69AR cell proliferation blockers – human, duplicate replicates, primary screen (AID 580;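 active = viability at or under a set limit in both replicates, limit being median viability minus 3 SD, cut at about 48% in these data, passing the limit was not always enough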;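 note: 100% = mean luminescence of untreated wells and 0% = no signal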); conditions: H69AR lung tumor cells viability, ATP luminescence, 72 h; at 10 µM; stronger effect = lower value
[4] = MRP1 drug-resistance reversers in H69AR cells – cell-based, doxorubicin co-treatment, pilot screen (AID 601;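 active = viability loss from added drug above about 55%, and viability with drug at most 40%, in both replicates, limit read from the data, passing the limit was not always enough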); conditions: CellTiter-Glo, 72 h, at 10 µM; for differential viability (reversal): stronger effect = higher value
[5] = yeast transport mutant growth inhibition pilot in 384-well plates, post-Golgi transport modulator project (AID 636; in the data active = inhibition above about 31%); conditions: absorbance 615 nm, about 18 h, stronger effect = higher value
[6] = growth suppression of yeast trafficking mutant, preliminary HTS, modulators of trafficking downstream of Golgi apparatus project, 1536-format plate, OD 615 nm (AID 637; in the data active = inhibition above about 30%); conditions: yeast transport mutant growth, absorbance 615 nm, 18 h; stronger effect = higher value
[7] = H69AR cells + 2 uM doxorubicin, measured here: viability with 2 uM doxorubicin, stronger effect = lower value
[8] = H69AR cells, compound alone cytotoxicity

| SMILES | viability [1] | viability [2] | viability [3] | differential viability (reversal) ([4]; H69AR cells + 2 uM doxorubicin) | viability [4, 7] | viability [4, 8] | inhibition [5] | inhibition [6] |
| --- | --- | --- | --- | --- | --- | --- | --- | --- |
| CC(C)n1nnnc1SCC(=O)Nc1ccccc1N1CCOCC1 | 53% (inactive) | 98.4% (inactive) | 98.5% (inactive) | -0.48% (inactive) | 99% | 98.5% | -5.75% (inactive) | 2.73% (inactive) |
| C=CCSc1nnc(NC(=O)c2ccc(S(=O)(=O)NCC3CCCO3)cc2)s1 (stereo not drawn) | 97% (inactive) | 84.3% (inactive) | 90.4% (inactive) | -2.83% (inactive) | 93.2% | 90.4% | -3.84% (inactive) | -3.71% (inactive) |
| O=C(CSc1nnc(-c2ccccc2)o1)NC1CCCCC1 | 75% (inactive) | 105% (inactive) | 98.5% (inactive) | 14.7% (inactive) | 83.9% | 98.5% | -7.12% (inactive) | 3.55% (inactive) |
| CN(Cc1ccccc1)C(=O)c1ccccc1NC(=O)c1ccco1 | 94% (inactive) | 104% (inactive) | 101% (inactive) | 13.5% (inactive) | 87.1% | 101% | -1.76% (inactive) | -2.55% (inactive) |
| COc1cc(CO)cc(-c2cc(CO)cc(OC)c2OC)c1OC | 82% (inactive) | 95.8% (inactive) | 92.5% (inactive) | 1.68% (inactive) | 90.9% | 92.5% | -8.67% (inactive) | -6.91% (inactive) |
| CCOc1ccccc1C1N(c2ccc(F)cc2)C(=O)C2CCCN21 (stereo not drawn) | 109% (inactive) | 111% (inactive) | 99% (inactive) | 19.2% (inactive) | 79.8% | 99% | -4.4% (inactive) | 2.18% (inactive) |
| CCn1cc(C(=O)O)c(=O)c2cc(F)c(N3CCNCC3)nc21 | 106% (inactive) | 84% (inactive) | 105% (inactive) | 3.24% (inactive) | 102% | 105% | 2.34% (inactive) | -2.33% (inactive) |
| CCc1n[nH]c2c1C(=O)CC(C)(C)C2 | 73% (inactive) | 106% (inactive) | 89.1% (inactive) | -1.54% (inactive) | 90.6% | 89.1% | 2% (inactive) | 6% (inactive) |
| COC(=O)CNc1nc(C2CC2)nc2c1nnn2Cc1ccccc1Cl | 89% (inactive) | 84.9% (inactive) | 94.7% (inactive) | -2.29% (inactive) | 97% | 94.7% | -9.04% (inactive) | 1.13% (inactive) |
| CCOC(=O)c1[nH]c2ccc(F)cc2c1NC(=O)C(C)N1CCc2cc(OC)c(OC)cc2C1 (stereo not drawn) | 99% (inactive) | 57.9% (inactive) | 13.5% (active) | -55.2% (inactive) | 68.7% | 13.5% | -3.42% (inactive) | 7.87% (inactive) |
| O=C(COC(=O)c1cc(S(=O)(=O)N2CCOCC2)cs1)c1ccccc1 | 115% (inactive) | 93.3% (inactive) | 99.9% (inactive) | 16.3% (inactive) | 83.5% | 99.9% | -3.64% (inactive) | -1.97% (inactive) |
| Cn1c(C(=O)NCc2cccnc2)cc2sccc21 | 115% (inactive) | 102% (inactive) | 93% (inactive) | -2.84% (inactive) | 95.8% | 93% | 5.21% (inactive) | 11.1% (inactive) |
| CC1(C)S[C@@H]2[C@H](NC(=O)[C@H](N)c3ccccc3)C(=O)N2[C@H]1C(=O)O | 103% (inactive) | 93.8% (inactive) | 107% (inactive) | 15.6% (inactive) | 91.4% | 107% | -5.32% (inactive) | 3.33% (inactive) |
| CC(=O)[C@H]1[C@H](C#N)C[C@H]2[C@@H]3CC=C4C[C@@H](O)CC[C@]4(C)[C@H]3CC[C@@]21C | 136% (inactive) | 103% (inactive) | 87% (inactive) | 1.78% (inactive) | 85.2% | 87% | -2.73% (inactive) | 7.33% (inactive) |
| Cc1ccc(F)cc1NC(=O)C1CCCN(c2ncccn2)C1 (stereo not drawn) | 100% (inactive) | 104% (inactive) | 88.7% (inactive) | -1.88% (inactive) | 90.6% | 88.7% | -6.8% (inactive) | -2.91% (inactive) |
| CC1(C)C2CCC1(C)C(OC(=O)CSc1nc(N)cc(=O)[nH]1)C2 (stereo not drawn) | 104% (inactive) | 94.2% (inactive) | 92.8% (inactive) | 6.73% (inactive) | 86.1% | 92.8% | -2.53% (inactive) | -6.91% (inactive) |
| C[N+](C)(C)CCOP(=O)([O-])OC[C@H](O)CO | 100% (inactive) | 99.1% (inactive) | 96% (inactive) | 0.95% (inactive) | 95% | 96% | -2.99% (inactive) | -5.17% (inactive) |
| Cc1nc(NC(=O)c2csc3ccccc23)sc1C | 100% (inactive) | 83% (inactive) | 78.2% (inactive) | -3.3% (inactive) | 81.5% | 78.2% | 3.84% (inactive) | -2.74% (inactive) |

| SMILES | viability [1] | viability [2] | viability [3] | differential viability (reversal) ([4]; H69AR cells + 2 uM doxorubicin) | viability [4, 7] | viability [4, 8] | inhibition [5] | inhibition [6] |
| --- | --- | --- | --- | --- | --- | --- | --- | --- |
| CCN1C(=O)CC(N2CCC(Nc3ccc(F)cc3)CC2)C1=O (stereo not drawn) | 78% (inactive) | 93.5% (inactive) | 92.3% (inactive) | 1.94% (inactive) | 90.3% | 92.3% | -0.65% (inactive) | -0.98% (inactive) |
| CCCCn1cnc2c(c1=O)c1nc3ccccc3nc1n2Cc1ccc2c(c1)OCO2 | 85% (inactive) | 85.9% (inactive) | 68.9% (inactive) | -5.45% (inactive) | 74.3% | 68.9% | -5.14% (inactive) | -1.82% (inactive) |
| Cc1ccc(NC(=O)COC(=O)c2ccn(C)n2)cc1 | 76% (inactive) | 90.8% (inactive) | 87.2% (inactive) | 7.78% (inactive) | 79.4% | 87.2% | -2.74% (inactive) | -1.09% (inactive) |
| Cc1cc(C(=O)N2CCCc3ccccc32)no1 | 98% (inactive) | 102% (inactive) | 105% (inactive) | 14.4% (inactive) | 90.3% | 105% | -2.27% (inactive) | 1.27% (inactive) |
| N#Cc1c(NCc2ccccc2)ccnc1NCc1cccnc1 | 78% (inactive) | 59.2% (inactive) | 98.6% (inactive) | 4.3% (inactive) | 94.3% | 98.6% | -6.08% (inactive) | -0.55% (inactive) |
| COC(=O)CSc1ncccc1-c1nc2ccccc2[nH]1 | 110% (inactive) | 96.9% (inactive) | 90.8% (inactive) | -0.73% (inactive) | 91.5% | 90.8% | -2.33% (inactive) | -5.48% (inactive) |
| CC(C)(C)C(=O)OCC1OC(n2cnc(C(N)=O)n2)C(O)C1O (stereo not drawn) | 89% (inactive) | 99.1% (inactive) | 96.1% (inactive) | 1.56% (inactive) | 94.5% | 96.1% | -8.22% (inactive) | -2.36% (inactive) |
| COCCCn1c(=N)c(C(=O)NCC2CCCO2)cc2c(=O)n3cccc(C)c3nc21 (stereo not drawn) | 62% (inactive) | 93% (inactive) | 98.7% (inactive) | 5.39% (inactive) | 93.3% | 98.7% | -6.8% (inactive) | 2.18% (inactive) |
| CC(=O)NCCC(=O)Nc1ccc(C)c(F)c1 | 110% (inactive) | 110% (inactive) | 91.4% (inactive) | -17% (inactive) | 108% | 91.4% | -2.05% (inactive) | 3.09% (inactive) |
| COc1ccc(/C=C/C(=O)Nc2ccccc2C(=O)O)cc1OC | 104% (inactive) | 64.4% (inactive) | 94.7% (inactive) | 0.56% (inactive) | 94.1% | 94.7% | 0.78% (inactive) | -1.83% (inactive) |
| Cc1cn2c(-c3ccncc3)nnc2s1 | 144% (inactive) | 87.4% (inactive) | 99.8% (inactive) | 7.13% (inactive) | 92.7% | 99.8% | -1.23% (inactive) | 3.55% (inactive) |
| Cc1ccc(-c2nn(-c3ccccc3)cc2/C=C(\C#N)c2cccc(C#N)c2)o1 | 71% (inactive) | 92% (inactive) | 71.6% (inactive) | -1.65% (inactive) | 73.3% | 71.6% | -9.32% (inactive) | 5.27% (inactive) |
| Cc1ccc(CC2SC(=O)NC2=O)cc1Cl (stereo not drawn) | 107% (inactive) | 75.8% (inactive) | 92.7% (inactive) | 4.26% (inactive) | 88.4% | 92.7% | 3.42% (inactive) | -2.26% (inactive) |
| CCCNC(=O)NC1C(NC(=O)NCCC)N(C)C(=O)N1C (stereo not drawn) | 86% (inactive) | 104% (inactive) | 105% (inactive) | 14.2% (inactive) | 90.7% | 105% | -1.04% (inactive) | -0.49% (inactive) |
| COc1cc2c(cc1OC)C(/C(C#N)=N\O)=NC(C)(C)C2 | 86% (inactive) | 107% (inactive) | 100% (inactive) | 8.75% (inactive) | 91.6% | 100% | -8.77% (inactive) | 2% (inactive) |
| COC(=O)CCC(NC(=O)c1cc(-c2ccc3c(c2)OCCO3)oc1C)C(=O)OC (stereo not drawn) | 91% (inactive) | 74.8% (inactive) | 85.3% (inactive) | 3.48% (inactive) | 81.9% | 85.3% | -6.44% (inactive) | 0.81% (inactive) |
| Cc1cc(Nc2ccccc2)n(-c2ccccc2)n1 | 123% (inactive) | 94.3% (inactive) | 101% (inactive) | 5.72% (inactive) | 95.6% | 101% | -1.1% (inactive) | -6.61% (inactive) |
| CN(Cc1ccc(-n2cccn2)cc1)C(=O)c1cnn2c1NC(c1ccco1)CC2C(F)(F)F (stereo not drawn) | 74% (inactive) | 82.3% (inactive) | 78.4% (inactive) | -7.45% (inactive) | 85.8% | 78.4% | 2.88% (inactive) | -0.36% (inactive) |

From PubChem BioAssay
